Measured values from ChEMBL document CHEMBL1629413, “Hirsutalins A-H, eunicellin-based diterpenoids from the soft coral Cladiella hirsuta” (J Nat Prod, 2010).

Assays:
Ca9-22 = experiment: Cytotoxicity against human Ca9-22 cells by MTT assay; assay type: functional, cell-based
In short: (§1)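 Tumor cell lines from ATCC. Viability measured by MTT colorimetric method in duplicate, with doxorubicin as positive control. Read-out reported as IC50.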

[1] = Cytotoxicity against human Hep3B cells by MTT assay; assay type: functional, cell-based, Hep 3B2; in short: as §1
A549 = experiment: Cytotoxicity against human A549 cells by MTT assay; assay type: functional, cell-based; in short: as §1
MDA-MB-231 = experiment: Cytotoxicity against human MDA-MB-231 cells by MTT assay; assay type: functional, cell-based; in short: as §1
HepG2 = experiment: Cytotoxicity against human HepG2 cells by MTT assay; assay type: functional, cell-based; in short: as §1
MCF7 = experiment: Cytotoxicity against human MCF7 cells by MTT assay; assay type: functional, cell-based; in short: as §1
RAW264.7 [2] = experiment: Antiinflammatory activity in mouse RAW264.7 cells assessed as accumulation of LPS-induced iNOS at 10 uM by immunoblot analysis; assay type: functional
In short: (§2)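 RAW264.7 macrophages (ATCC) stimulated with LPS, with test compound at 10 μM. iNOS and COX-2 protein levels measured by western blotting. Levels expressed as % of cells treated with LPS alone.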

RAW264.7 [3] = experiment: Antiinflammatory activity in mouse RAW264.7 cells assessed as accumulation of LPS-induced COX-2 at 10 uM by immunoblot analysis; assay type: functional; in short: as §2

Structure (SMILES): C=C1C[C@H]2O[C@H]([C@@H]3[C@@H]([C@@H](C)COC(=O)CCC)CC=C(C)[C@@H]32)[C@](C)(OC(=O)[C@H](O)CC)CC[C@@H]1O [HIRSUTALIN A]
- IC50 (Ca9-22): 35 µM
- IC50 [1]: 29 µM
- IC50 (A549): 28 µM

Structure (SMILES): CCCC(=O)O[C@]1(C)CC[C@H](O)[C@@](C)(O)C[C@H]2O[C@@H]1[C@H]1[C@@H]2C(C)=CC[C@@H]1C(C)C [HIRSUTALIN E]
- IC50 (Ca9-22): 34 µM
- IC50 [1]: 14 µM
- IC50 (MDA-MB-231): 41 µM
- IC50 (A549): 34 µM
- IC50 (HepG2): 4.7 µM
- IC50 (MCF7): 35 µM

Structure (SMILES): C=C1CC[C@H]([C@@H](C)COC(C)=O)[C@@H]2[C@H]1[C@H]1CC(=C)[C@@H](O)CC(OC(=O)C(CC)OC(=O)CCC)[C@@](C)(O)[C@@H]2O1 (some centres not stated) [HIRSUTALIN B]
- Activity (RAW264.7 [2]): 6.8%
- Activity (RAW264.7 [3]): 49%

Structure (SMILES): C=C1CC[C@H]([C@@H](C)CO)[C@@H]2[C@H]1[C@H]1CC(=C)[C@@H](O)CC[C@@](C)(OC(=O)C(CC)OC(C)=O)[C@@H]2O1 (some centres not stated) [HIRSUTALIN D]
- Activity (RAW264.7 [2]): 3.3%

Structure (SMILES): C=C1CC[C@H]([C@@H](C)CO)[C@@H]2[C@H]1C(=O)C[C@@](C)(O)[C@H]1CC[C@@](C)(OC(=O)C(CC)OC(=O)CCC)[C@@H]2O1 (some centres not stated) [HIRSUTALIN F]
- IC50 [1]: 29 µM
- IC50 (HepG2): 29 µM
- IC50 (MCF7): 32 µM

Structure (SMILES): C=C1CC[C@H]([C@@H](C)COC(C)=O)[C@@H]2[C@H]1[C@H]1C[C@](C)(O)[C@@H](O)CC[C@@](C)(OC(=O)CCC)[C@@H]2O1 [HIRSUTALIN H]
- Activity (RAW264.7 [2]): 32.3%

Structure (SMILES): C=C1CC[C@H]([C@@H](C)CO)[C@@H]2[C@H]1[C@H]1CC(=C)[C@@H](O)CC[C@@](C)(OC(=O)C(CC)OC(=O)CCC)[C@@H]2O1 (some centres not stated) [HIRSUTALIN C]
- Activity (RAW264.7 [2]): 43.6%
